The text below walks through data of ChEMBL document CHEMBL1123672, “Structure-activity relationships of sparsomycin and its analogues. Inhibition of peptide bond formation in cell-free systems and of L1210 and bacterial cell growth” (J Med Chem, 1987).

Molecules are shown by their SMILES.

Data set [1] is described as follows: Ability to inhibit the bacterial growth of Escherichia coli (MRE600) by 50% was determined. Also noted: reference not given here. The data set is classed as functional.
The subject of data set [2] is Saccharomyces cerevisiae. Briefly: Ability to inhibit the peptide bond formation by fragment reaction in Saccharomyces cerevisiae was determined. The following applies: read-out: ED50 (the source's name). The data set is classed as functional. In short, it runs like this:
(§1)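 Fragment reaction: ribosomes (1 mg/mL, from E. coli MRE600 or S. cerevisiae Y166) in 150 μL of 33 mM Tris-HCl pH 7.4, 270 mM KCl, 13 mM Mg acetate, with 2 mM puromycin, 1 pmol N-acetyl-[³H]Leu-ACCAC(U) donor (ribonuclease T1 fragment of N-acetyl-[³H]Leu-tRNA), 33% methanol and test drug; no mRNA or small subunit. Values are averages of three experiments.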

Data set [3] has as its system Saccharomyces cerevisiae. The data set can be described thus: Ability to inhibit the phenylalanine synthesis in Saccharomyces cerevisiae was determined. Type of data set: functional. As to conditions: read-out: ED50 (the source's name). Summed up: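 Yeast (S. cerevisiae Y166) ribosomes and S-100 in the same poly(U)/[³H]Phe mix as the E. coli assay, with 20 mM creatine phosphate and 50 μg/mL creatine phosphokinase as the energy system. Incubation was 30 min at 30 °C. Cold 10% TCA precipitate was filter-counted. Averages of three experiments.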

Data set [4] can be described thus: (§2) Effect of 2-propanol on inhibition of the fragment reaction in the presence of 10 uM of compound was determined. As to conditions: in the assay text read “100 uM” for “10 uM”. Type of data set: functional. In short, it runs like this: (§3)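 Solvent comparison: the fragment reaction (ribosomes with puromycin acceptor and N-acetyl-[³H]Leu-ACCAC(U) donor, in Tris-HCl pH 7.4/KCl/Mg acetate buffer) was run with methanol, ethanol, 2-propanol or butanol as the required organic solvent. Read-out is percent inhibition at the fixed drug level given in each line; series A and B are separate experiments.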

The subject of data set [5] is Escherichia coli. The data set can be described thus: Ability to inhibit the peptide bond formation by fragment reaction in Escherichia coli was determined. Type of data set: functional. As to conditions: read-out: ED50 (the source's name). Summed up:
as §1

Data set [6] concerns Saccharolobus solfataricus. Briefly: Ability to inhibit the phenylalanine synthesis in Sulfolobus solfataricus was determined. The data set is classed as functional. The following applies: read-out: ED50 (the source's name).
The test system of data set [7] is Escherichia coli. The data set can be described thus: Ability to inhibit the phenylalanine synthesis in Escherichia coli was determined. Type of data set: functional. As to conditions: read-out: ED50 (the source's name). In short, it runs like this: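 Poly(U)-directed [³H]Phe polymerization with E. coli MRE600 ribosomes ([…]) and S-100. The reaction was started with 30 μM [³H]Phe and run 30 min at 37 °C. TCA-insoluble counts were taken on glass-fiber filters. Averages of three experiments.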

The nature of data set [8]: (§4) Effect of ethanol on inhibition of the fragment reaction in the presence of 10 uM of compound was determined. The following applies: in the assay text read “100 uM” for “10 uM”. The data set is classed as functional. In short, it runs like this: as §3
Data set [9] can be described thus: (§5) Effect of methanol on inhibition of the fragment reaction in the presence of 10 uM of compound was determined. Type of data set: functional. As to conditions: in the assay text read “100 uM” for “10 uM”. In short, it runs like this: as §3
In data set [10] the test system is Escherichia coli. The data set can be described thus: Ability to inhibit the peptide bond formation by puromycin reaction in Escherichia coli was determined. As to conditions: read-out: ED50 (the source's name). Type of data set: functional.
A short description of data set [11]: (§6) Effect of butanol on inhibition of the fragment reaction in the presence of 10 uM of compound was determined. Type of data set: functional. As to conditions: in the assay text read “100 uM” for “10 uM”. Summed up:
as §3

In data set [12] the test system is L1210. Briefly: Ability to inhibit the colony formation of leukemia L1210 cells in agar medium (0.3%) was determined. The following applies: Mus musculus, read-out: ID50 (the source's name). The data set is classed as functional.
A short description of data set [13]: Effect of methanol on inhibition of the fragment reaction in the presence of 200 uM of compound was determined.
A short description of data set [14]: Effect of 2-propanol on inhibition of the fragment reaction in the presence of 200 uM of compound was determined.
The nature of data set [15]: Effect of ethanol on inhibition of the fragment reaction in the presence of 200 uM of compound was determined.
Data set [16] is described as follows: Ability to inhibit the growth of Escherichia coli (MRE600) by 50% was determined. Activity represent the ratio of ED50 of sparsomycin to the ED50 of the compound. The data set is classed as functional. In short, it runs like this: (§7)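 Liquid culture: E. coli MRE600 was grown in LB plus 0.2% glucose to A560 0.1, then 1-mL aliquots were incubated with drug 4 h at 37 °C. Growth was stopped with 0.1% sodium azide and A550 read; drug-free medium counts as 100%. ED50 (μM) is the dose giving 50% growth; the value reported is sparsomycin ED50/analogue ED50.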

Data set [17] in a line: Effect of methanol on inhibition of the fragment reaction in the presence of 20 uM of compound was determined from Expt-B. In short, it runs like this: as §3
Data set [18] in a line: Effect of butanol on inhibition of the fragment reaction in the presence of 10 uM of compound was determined from Expt-A. Summed up: as §3
The nature of data set [19]: Effect of ethanol on inhibition of the fragment reaction in the presence of 20 uM of compound was determined from Expt-B. In short, it runs like this:
as §3

The nature of data set [20]: Effect of 2-propanol on inhibition of the fragment reaction in the presence of 20 uM of compound was determined from Expt-B. Summed up: as §3
Data set [21] in a line: Effect of ethanol on inhibition of the fragment reaction in the presence of 10 uM of compound was determined from Expt-A. In short, it runs like this: as §3
The nature of data set [22]: Effect of methanol on inhibition of the fragment reaction in the presence of 10 uM of compound was determined from Expt-A. In short, it runs like this: as §3
Data set [23] in a line: Effect of 2-propanol on inhibition of the fragment reaction in the presence of 10 uM of compound was determined from Expt-A. In short, it runs like this:
as §3

Data set [24] can be described thus: as §5. Summed up:
as §3

Data set [25] is described as follows: as §4. Summed up:
as §3

Data set [26] in a line: as §2. Summed up: as §3
Data set [27] is described as follows: as §6. In short, it runs like this:
as §3

The nature of data set [28]: Ability to inhibit the bacterial growth of Escherichia coli (MRE600) by 50% was determined Activity represent the ratio of ED50 of sparsomycin to the ED50 of the compound. The data set is classed as functional. Summed up: as §7

In general, inhibition refers to the drop in the measured response relative to a control, in per cent. Take `CCCCCCCCCC[S+]([O-])CC(CO)NC(=O)/C=C/c1c(C)nc(O)nc1O` (stereo not drawn): in [1], the Ratio is 3.6. For the same molecule, the EC50 in data set [2] turned out to be 700 µM; in data set [3] it was 0.2 µM; in data set [5], 5000 µM; in data set [6], 30 µM; in data set [7], 1.8 µM; in [10], 0.08 µM. In addition, the inhibition was found to be 12% in [4], 35% in [8], 44% in [9] and 15% in [11]. Further, in data set [12], the IC50 was determined as 0.14 µM.

What is called Inhibition is how much of the control response was suppressed. As to `CCCCCCCCSC[S+]([O-])CC(CO)NC(=O)/C=C/c1c(C)nc(O)nc1O` (stereo not drawn), the Ratio in data set [1] worked out at 2.5. Moreover, the Inhibition in data set [13] is listed as 42%; in [14], 6%; in [15], 30%. The EC50 in [2] amounted to 300 µM; in data set [3] it was 1.3 µM; in [5] it was 60 µM; in data set [7], 1.6 µM; in data set [10] it was 0.25 µM. Also, in data set [12], the IC50 stood at 0.1 µM.

As for `CSC[S@@+]([O-])C[C@H](CO)NC(=O)/C=C/c1c(C)[nH]c(=O)[nH]c1=O`, the Ratio in [1] is 0.92. Also, the EC50 in data set [2] was 65 µM; in [3], 2000 µM; in data set [5], 700 µM; in [7], 2000 µM; in [10] it was 13 µM. Moreover, the IC50 in data set [12] came to 5.8 µM.

Turning to `CSCSC[C@@H](CO)NC(=O)/C=C/c1c(C)nc(O)nc1O`, in [1], the Ratio was 0.01. The EC50 is 550 µM in data set [2]; 2000 µM in data set [3]; 1000 µM in data set [5]; 2000 µM in data set [7]; 1000 µM in data set [10]. The IC50 in data set [12] came to 300 µM.

Take `CSCSC[C@H](CO)NC(=O)/C=C/c1c(C)nc(O)nc1O`: the EC50 in data set [2] is 150 µM; in data set [3], 2000 µM; in [5], 550 µM; in data set [7], 2000 µM; in [10], 7 µM. The IC50 in data set [12] came out at 12.8 µM. Also, the Ratio in data set [16] is 1.8.

As to `CSC[S+]([O-])CC(CO)NC(=O)/C=C/c1cnc(O)nc1O` (stereo not drawn), the Ratio in data set [1] stood at 0.27. The EC50 amounted to 50 µM in data set [2]; 1000 µM in data set [3]; 30 µM in data set [5]; 600 µM in data set [7]; 50 µM in [10]. Further, the IC50 in data set [12] was determined as 12.7 µM.

Turning to `CSC[S@+]([O-])C[C@H](CO)NC(=O)/C=C/c1c(C)[nH]c(=O)[nH]c1=O`, in data set [1], the Ratio stood at 1. The Inhibition in [17] came out at 64%; in [18], 86%; in [19], 92%; in data set [20], 76%; in data set [21] it was 91%; in data set [22], 57%. The Inhibition in [23] was found to be 64%. For the same molecule, the EC50 in data set [2] is 2.8 µM; in [3], 5.2 µM; in data set [5], 3.2 µM; in [6], 900 µM; in data set [7], 8.5 µM; in data set [10], 0.1 µM. In data set [12], the IC50 worked out at 0.4 µM.

For the molecule `Cc1nc(O)nc(O)c1/C=C/C(=O)NC(CO)C[S+]([O-])CSCc1ccccc1` (stereo not drawn), in data set [1], the Ratio came to 1. Moreover, the Inhibition in [24] was 25%; in data set [25], 29%; in data set [26], 20%; in data set [27], 54%. Also, the EC50 was 2.6 µM in [2]; 0.6 µM in [3]; 7.6 µM in data set [5]; 60 µM in data set [6]; 0.6 µM in [7]; 0.13 µM in data set [10]. Moreover, in data set [12], the IC50 stood at 0.11 µM.

As to `CCC[S+]([O-])CC(CO)NC(=O)/C=C/c1c(C)nc(O)nc1O` (stereo not drawn), the Ratio in [1] stood at 0.3. The EC50 worked out at 6.2 µM in [2]; 42 µM in data set [3]; 4.5 µM in [5]; 1000 µM in data set [6]; 140 µM in data set [7]; 0.23 µM in data set [10]. Besides, in data set [12], the IC50 is 0.75 µM.

Turning to `Cc1nc(O)nc(O)c1/C=C/C(=O)NC(CO)CSC[S+](C)[O-]` (stereo not drawn), the EC50 came to 350 µM in data set [2]; 2000 µM in data set [3]; 750 µM in data set [5]; 2000 µM in [7]; 160 µM in data set [10]. In data set [28], the Ratio was 0.4. Moreover, in [12], the IC50 is 180 µM.

Regarding `CSC[S+]([O-])CC(CO)NC(=O)/C=C\c1cnc(O)nc1O` (stereo not drawn), the Ratio in data set [1] was 0.47.

Take `CSC[S@+]([O-])C[C@@H](CO)NC(=O)/C=C/c1c(C)nc(O)nc1O`: the Ratio in data set [1] turned out to be 0.32. The EC50 was found to be 650 µM in data set [2]; 2000 µM in data set [3]; 1000 µM in data set [5]; 2000 µM in [7]; 40 µM in data set [10]. The IC50 in [12] was 300 µM.

Consider `CSC[S@@+]([O-])C[C@@H](CO)NC(=O)/C=C/c1c(C)[nH]c(=O)[nH]c1=O` (racemic), for which, in data set [1], the Ratio amounted to 0.01. Further, the EC50 in [2] was determined as 1000 µM; in data set [3] it was 2000 µM; in data set [5], 1000 µM; in data set [7] it was 2000 µM; in data set [10], 100 µM. Moreover, the IC50 in data set [12] is 300 µM.

Take `Cc1nc(O)nc(O)c1/C=C/C(=O)N[C@@H](CO)C[S@+]([O-])CCl`: the Ratio in data set [1] came out at 0.01. Besides, the EC50 in data set [2] turned out to be 5000 µM; in data set [3], 2500 µM; in [5], 5000 µM; in data set [6], 5000 µM; in data set [7], 2000 µM; in data set [10] it was 5000 µM. In addition, the IC50 in data set [12] stood at 30 µM.

As for `Cc1nc(O)nc(O)c1/C=C/C(=O)N[C@@H](CO)C[S@@+]([O-])CCl`, in data set [1], the Ratio was 0.55. Besides, the EC50 in data set [2] was 17 µM; in data set [3] it was 220 µM; in data set [5], 7.6 µM; in data set [6], 5000 µM; in data set [7], 450 µM; in data set [10], 0.65 µM. Besides, in [12], the IC50 amounted to 0.29 µM.
